Converted amounts (≈) assume the structure as drawn.
Legend:
Assay type in all cases: functional
[1] = system: Streptococcus pneumoniae; experiment: Antimicrobial activity against drug-resistant Streptococcus pneumoniae isolate 24 after 50 passages with moxifloxacin measured after 10 antibiotic-free subculture by multi-step resistance selection technique
In short: (§1)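 Mutants selected by daily broth passage in subinhibitory drug in cation-adjusted Mueller-Hinton broth with 5% lysed horse blood. Stability was tested by 10 daily passages on blood agar without antibiotic, then macrodilution MIC.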

[2] = system: Streptococcus pneumoniae; experiment: Antimicrobial activity against drug-resistant Streptococcus pneumoniae isolate 24 after 14 passages with Telithromycin measured after 10 antibiotic-free subculture by multi-step resistance selection technique; in short: as §1
[3] = system: Streptococcus pneumoniae; experiment: Antimicrobial activity against drug-resistant Streptococcus pneumoniae isolate 24 by NCCLS M7-A7 method
[4] = system: Streptococcus pneumoniae; experiment: Antimicrobial activity against drug-resistant Streptococcus pneumoniae isolate 1635 after 14 passages with azithromycin measured after 10 antibiotic-free subculture by multi-step resistance selection technique; in short: as §1
[5] = system: Streptococcus pneumoniae; experiment: Antimicrobial activity against drug-resistant Streptococcus pneumoniae isolate 3243 after 41 passages with clarithromycin measured after 10 antibiotic-free subculture by multi-step resistance selection technique
[6] = system: Streptococcus pneumoniae; experiment: Antimicrobial activity against drug-resistant Streptococcus pneumoniae isolate 3243 after 50 passages by multi-step resistance selection technique
In short: (§2)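 Daily serial passage in subinhibitory drug levels in 1 ml cation-adjusted Mueller-Hinton broth with 5% lysed horse blood; fresh broth for tigecycline. Each day, 10 μl were taken from the tube one to two dilutions below the MIC whose turbidity matched the growth control, and used to set the next MIC. […] MIC by macrodilution.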

[7] = system: Streptococcus pneumoniae; experiment: Antimicrobial activity against drug-resistant Streptococcus pneumoniae isolate 3274 after 48 passages with Telithromycin measured after 10 antibiotic-free subculture by multi-step resistance selection technique; in short: as §1
[8] = system: Streptococcus pneumoniae; experiment: Antimicrobial activity against drug-resistant Streptococcus pneumoniae isolate 1077 after 49 passages with clindamycin measured after 10 antibiotic-free subculture by multi-step resistance selection technique
[9] = system: Streptococcus pneumoniae; experiment: Antimicrobial activity against drug-resistant Streptococcus pneumoniae isolate 1077 after 29 passages with azithromycin measured after 10 antibiotic-free subculture by multi-step resistance selection technique; in short: as §1
[10] = system: Streptococcus pneumoniae; experiment: Antimicrobial activity against drug-resistant Streptococcus pneumoniae isolate 1077 after 50 passages by multi-step resistance selection technique
In short: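 Daily serial passage in subinhibitory drug levels in 1 ml cation-adjusted Mueller-Hinton broth with 5% lysed horse blood; fresh broth for tigecycline. Each day, 10 μl were taken from the tube one to two dilutions below the MIC whose turbidity matched the growth control, and used to set the next MIC. MIC by macrodilution.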

[11] = system: Streptococcus pneumoniae; experiment: Antimicrobial activity against drug-resistant Streptococcus pneumoniae isolate 1077 by NCCLS M7-A7 method
[12] = system: Streptococcus pneumoniae; experiment: Antimicrobial activity against drug-resistant Streptococcus pneumoniae isolate 3009 after 18 passages with levofloxacin measured after 10 antibiotic-free subculture by multi-step resistance selection technique; in short: as §1
[13] = system: Streptococcus pneumoniae; experiment: Antimicrobial activity against drug-resistant Streptococcus pneumoniae isolate 1635 after 14 passages with clindamycin measured after 10 antibiotic-free subculture by multi-step resistance selection technique
[14] = system: Streptococcus pneumoniae; experiment: Antimicrobial activity against drug-resistant Streptococcus pneumoniae isolate 3676 after 14 passages with Telithromycin measured after 10 antibiotic-free subculture by multi-step resistance selection technique
[15] = system: Streptococcus pneumoniae; experiment: Antimicrobial activity against drug-resistant Streptococcus pneumoniae isolate 3676 by NCCLS M7-A7 method
[16] = system: Streptococcus pneumoniae; experiment: Antimicrobial activity against drug-resistant Streptococcus pneumoniae isolate 2527 after 14 passages by multi-step resistance selection technique; in short: as §2
[17] = system: Streptococcus pneumoniae; experiment: Antimicrobial activity against drug-resistant Streptococcus pneumoniae isolate 3009 after 21 passages by multi-step resistance selection technique; in short: as §2
[18] = system: Streptococcus pneumoniae; experiment: Antimicrobial activity against drug-resistant Streptococcus pneumoniae isolate 24 after 14 passages by multi-step resistance selection technique; in short: as §2
[19] = system: Streptococcus pneumoniae; experiment: Antimicrobial activity against drug-resistant Streptococcus pneumoniae isolate 3243 after 29 passages by multi-step resistance selection technique
In short: (§3)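 Daily serial passage in subinhibitory drug in cation-adjusted Mueller-Hinton broth with 5% lysed horse blood, 1 ml per tube, fresh broth for tigecycline. Each day, 10 μl was taken from the tube one to two dilutions below the MIC whose turbidity matched the growth control and used for the next MIC. Passaging ran until MIC rose ≥8 times, minimum 14 and maximum 50 passages. Clone MICs were read by macrodilution.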

[20] = system: Streptococcus pneumoniae; experiment: Antimicrobial activity against drug-resistant Streptococcus pneumoniae isolate 3274 after 48 passages by multi-step resistance selection technique; in short: as §3
[21] = system: Streptococcus pneumoniae; experiment: Antimicrobial activity against drug-resistant Streptococcus pneumoniae isolate 1077 after 15 passages by multi-step resistance selection technique; in short: as §3
[22] = system: Streptococcus pneumoniae; experiment: Antimicrobial activity against drug-resistant Streptococcus pneumoniae isolate 1076 after 14 passages by multi-step resistance selection technique; in short: as §2
[23] = system: Streptococcus pneumoniae; experiment: Antimicrobial activity against drug-resistant Streptococcus pneumoniae isolate 37 after 14 passages by multi-step resistance selection technique
In short: (§4)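 Daily serial passage in broth at subinhibitory drug levels: 1 ml cation-adjusted Mueller-Hinton broth with 5% lysed horse blood; fresh broth for tigecycline. Each day 10 μl inoculum taken from the tube one to two dilutions below MIC matching growth-control turbidity, used to set next MIC. Continued until ≥8-fold MIC rise, minimum 14, maximum 50 passages; MIC read by macrodilution.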

[24] = system: Streptococcus pneumoniae; experiment: Antimicrobial activity against drug-resistant Streptococcus pneumoniae isolate 3413 after 30 passages by multi-step resistance selection technique; in short: as §3
[25] = system: Streptococcus pneumoniae; experiment: Antimicrobial activity against drug-resistant Streptococcus pneumoniae isolate 3676 after 14 passages by multi-step resistance selection technique; in short: as §4
[26] = system: Streptococcus pneumoniae; experiment: Antimicrobial activity against drug-resistant Streptococcus pneumoniae isolate 3665 after 14 passages by multi-step resistance selection technique; in short: as §2

CO/N=C(\C(=O)N[C@@H]1C(=O)N2C(C(=O)O)=C(CSc3nc(=O)c(O)nn3C)CS[C@H]12)c1csc(N)n1 [CEFTRIAXONE]
MIC [1]: 1 mg/L (≈ 1.8 µM)
MIC [2]: 2 mg/L (≈ 3.61 µM)
MIC [3]: 1 mg/L (≈ 1.8 µM)
MIC [4]: 0.016 mg/L (≈ 0.0289 µM)
MIC [5]: 0.125 mg/L (≈ 0.225 µM)
MIC [6]: 0.25 mg/L (≈ 0.451 µM)
MIC [7]: 0.125 mg/L (≈ 0.225 µM)
MIC [8]: 0.016 mg/L (≈ 0.0289 µM)
MIC [9]: 0.03 mg/L (≈ 0.0541 µM)
MIC [10]: 0.016 mg/L (≈ 0.0289 µM)
MIC [11]: 0.016 mg/L (≈ 0.0289 µM)
MIC [12]: 0.016 mg/L (≈ 0.0289 µM)
MIC [13]: 0.016 mg/L (≈ 0.0289 µM)
MIC [14]: 0.06 mg/L (≈ 0.108 µM)
MIC [15]: 0.03 mg/L (≈ 0.0541 µM)

CO/N=C1\CN(c2nc3c(cc2F)c(=O)c(C(=O)O)cn3C2CC2)CC1CN (stereo not drawn) [GEMIFLOXACIN]
MIC [1]: 0.5 mg/L (≈ 1.28 µM)
MIC [2]: 0.016 mg/L (≈ 0.0411 µM)
MIC [3]: 0.016 mg/L (≈ 0.0411 µM)
MIC [4]: 0.03 mg/L (≈ 0.077 µM)
MIC [5]: 0.03 mg/L (≈ 0.077 µM)
MIC [6]: 0.06 mg/L (≈ 0.154 µM)
MIC [7]: 0.03 mg/L (≈ 0.077 µM)
MIC [16]: 2 mg/L (≈ 5.14 µM)
MIC [8]: 0.25 mg/L (≈ 0.642 µM)
MIC [9]: 0.25 mg/L (≈ 0.642 µM)
MIC [10]: 1 mg/L (≈ 2.57 µM)
MIC [11]: 0.25 mg/L (≈ 0.642 µM)
MIC [12]: 1 mg/L (≈ 2.57 µM)
MIC [17]: 1 mg/L (≈ 2.57 µM)
MIC [13]: 0.03 mg/L (≈ 0.077 µM)
MIC [14]: 0.06 mg/L (≈ 0.154 µM)
MIC [15]: 0.016 mg/L (≈ 0.0411 µM)

C[C@@H](O)[C@H]1C(=O)N2C(C(=O)O)=C(SCCNC=N)C[C@H]12 [IMIPENEM ANHYDROUS]
MIC [1]: 0.5 mg/L (≈ 1.67 µM)
MIC [2]: 0.25 mg/L (≈ 0.835 µM)
MIC [3]: 0.5 mg/L (≈ 1.67 µM)
MIC [4]: 0.002 mg/L (≈ 0.00668 µM)
MIC [5]: 0.03 mg/L (≈ 0.1 µM)
MIC [6]: 0.016 mg/L (≈ 0.0534 µM)
MIC [7]: 0.016 mg/L (≈ 0.0534 µM)
MIC [8]: 0.004 mg/L (≈ 0.0134 µM)
MIC [9]: 0.008 mg/L (≈ 0.0267 µM)
MIC [10]: 0.008 mg/L (≈ 0.0267 µM)
MIC [11]: 0.008 mg/L (≈ 0.0267 µM)
MIC [13]: 0.002 mg/L (≈ 0.00668 µM)
MIC [14]: 0.008 mg/L (≈ 0.0267 µM)
MIC [15]: 0.016 mg/L (≈ 0.0534 µM)

CC[C@H]1OC(=O)[C@H](C)C(=O)[C@H](C)[C@@H](O[C@@H]2O[C@H](C)C[C@H](N(C)C)[C@H]2O)[C@](C)(OC)C[C@@H](C)C(=O)[C@H](C)[C@H]2N(CCCCn3cnc(-c4cccnc4)c3)C(=O)O[C@]12C [TELITHROMYCIN]
MIC [1]: 0.25 mg/L (≈ 0.308 µM)
MIC [2]: 16 mg/L (≈ 19.7 µM)
MIC [18]: 32 mg/L (≈ 39.4 µM)
MIC [3]: 0.25 mg/L (≈ 0.308 µM)
MIC [4]: 0.004 mg/L (≈ 0.00493 µM)
MIC [5]: 0.016 mg/L (≈ 0.0197 µM)
MIC [19]: 0.06 mg/L (≈ 0.0739 µM)
MIC [7]: 0.5 mg/L (≈ 0.616 µM)
MIC [20]: 0.5 mg/L (≈ 0.616 µM)
MIC [8]: 0.06 mg/L (≈ 0.0739 µM)
MIC [9]: 0.125 mg/L (≈ 0.154 µM)
MIC [21]: 0.25 mg/L (≈ 0.308 µM)
MIC [11]: 0.004 mg/L (≈ 0.00493 µM)
MIC [22]: > 64 mg/L
MIC [12]: 0.016 mg/L (≈ 0.0197 µM)
MIC [13]: 0.008 mg/L (≈ 0.00985 µM)
MIC [23]: 4 mg/L (≈ 4.93 µM)
MIC [24]: 0.25 mg/L (≈ 0.308 µM)
MIC [14]: 0.06 mg/L (≈ 0.0739 µM)
MIC [25]: 2 mg/L (≈ 2.46 µM)
MIC [15]: 0.06 mg/L (≈ 0.0739 µM)
MIC [26]: 2 mg/L (≈ 2.46 µM)

CN(C)c1cc(NC(=O)CNC(C)(C)C)c(O)c2c1C[C@H]1C[C@H]3[C@H](N(C)C)C(O)=C(C(N)=O)C(=O)[C@@]3(O)C(O)=C1C2=O [TIGECYCLINE]
MIC [1]: 0.03 mg/L (≈ 0.0512 µM)
MIC [2]: 0.03 mg/L (≈ 0.0512 µM)
MIC [3]: 0.03 mg/L (≈ 0.0512 µM)
MIC [4]: 0.03 mg/L (≈ 0.0512 µM)
MIC [5]: 0.03 mg/L (≈ 0.0512 µM)
MIC [6]: 0.03 mg/L (≈ 0.0512 µM)
MIC [7]: 0.03 mg/L (≈ 0.0512 µM)
MIC [8]: 0.03 mg/L (≈ 0.0512 µM)
MIC [9]: 0.03 mg/L (≈ 0.0512 µM)
MIC [10]: 0.016 mg/L (≈ 0.0273 µM)
MIC [11]: 0.016 mg/L (≈ 0.0273 µM)
MIC [12]: 0.06 mg/L (≈ 0.102 µM)
MIC [13]: 0.03 mg/L (≈ 0.0512 µM)
MIC [14]: 0.03 mg/L (≈ 0.0512 µM)
MIC [15]: 0.016 mg/L (≈ 0.0273 µM)

From ChEMBL document CHEMBL1151428, “Capability of 11 antipneumococcal antibiotics to select for resistance by multistep and single-step methodologies” (2007)
